This is one part of a sample in which hits are shown more often than they occur.
HUVEC inhibit – blocks proliferation of human endothelial cells; HUVEC proliferation, CellTiter-Glo luminescence, 72 h; active compounds read low; viability, % at 10 µM (by protocol); actives 1.1% (n = 86,000); AID 648;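 active means viability at or below 30%; inactive means viability above 30%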;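 further: 100% = median luminescence of DMSO-only cell control wells on each plate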
PTEN del growth – growth suppressors of cells with PTEN tumor suppressor deletion. viability, % at 10 µM. actives 1.2% (n = 140,000). HCT116 PTEN-null viability, CellTiter-Glo, 60 h; active compounds read low;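 active means viability at or below a set limit, 4 SD under the median of all tested compounds, cut at about 3.7% in these data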;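 further: PTEN knockout HCT116 line with beta catenin targeted HCT116 as companion control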
Lung fibro prol – blocks proliferation of human lung fibroblasts; LL 47 human lung fibroblast viability, ATP luminescence; active compounds read low; viability, % at 10 µM; actives 1.1% (n = 85,000);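 active means viability at or below 50% in the single dose screen; inactive means viability above 50%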;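 further: compound exposure lasted 72 h before the ATP readout; 100% = median luminescence of untreated cell-only wells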
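Test system: LL 47 human lung fibroblasts; Quantity: 1,150 cells/well; Buffer or medium: IMEM plus 15% FBS; Dosing: tenfold compound dosing solution, DMSO at 0.1%; Timing: overnight cell rest, 72 h compound treatment at 37 °C; Detection: ATP-based CellTiter-Glo luminescent readout; Read-out basis: viability percentage against median untreated-cell control; Controls: cell-only wells, no compound.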
PTK2B oligo ant – antagonists of human Pyk2 oligomerization; Q14289; Q293 cells, Pyk2 FERM NanoBiT luminescence; active compounds read low; z-score (the deposit names both 25 µM and 10 µM); actives 0.83% (n = 99,000);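 active means Z-score of -3 or lower, scaled per plate to the spread of control and sample wells; inactive means z-score above -3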;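 further: negative z-score means lost luminescence so less FERM oligomerization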
H69AR growth 86K – growth inhibitors of human H69AR lung tumor cells. H69AR lung tumor viability, ATP luminescence, 72 h; active compounds read low. viability, % at 10 µM. actives 6% (n = 85,000);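 active means viability at or below 40%; inactive means viability above 40%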;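 further: multidrug resistant small cell line overexpressing MRP-1 efflux transporter; 100% = mean luminescence of untreated control wells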
bCat KO growth – beta-catenin-lacking colon tumor cell growth suppression. AID 818. actives 1.5% (n = 140,000). HCT116 beta-catenin knockout viability, CellTiter-Glo, 60 h; active compounds read low. viability, % at 10 µM;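 active means viability at or under a set limit, the compound median less 4 SD, cut at about 6% in these data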;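 further: 0% = Hyamine 1622 control at 20 µM and 100% = untreated cell control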
Starred values were filed as active, the others as inactive; . = no result given.

SMILES	HUVEC inhibit	PTEN del growth	Lung fibro prol	PTK2B oligo ant	H69AR growth 86K	bCat KO growth
CCN(CC)c1nc(N)c2c(N)n(-c3ccccc3C)c(=S)c(C#N)c2c1C#N	93	99	102	-3.7*	107	85
Cc1nc(-c2coc3c(CN(C)C)c(O)ccc3c2=O)cs1	105	86	107	0.63	88	78
Cc1ccc(-c2nnc(SCC(=O)NC3CCS(=O)(=O)C3)nc2-c2ccc(C)cc2)cc1 (stereo not given)	.	85	.	.	.	91
O=C1C2=C(NC(=S)NC2c2ccc(Cl)cc2)NC(c2ccc(Cl)cc2)N1c1ccc(Cl)cc1 (stereo not given)	7.6*	22	98	0.03	0.1*	13
CC1(c2ccccc2)NC(=O)N(CC(=O)NC(=O)NC2CCCC2)C1=O (stereo not given)	94	97	92	-0.54	83	95
COC(=O)c1cc(=O)n(C2CC2)c(=NC2CC2)s1	.	85	.	0.51	.	92
CCSc1nc(N)c(C#N)c(-c2ccco2)c1C#N	80	86	84	-0.03	32*	87
O=C(Nc1ccc2c(c1)OCCO2)C1CCCN(S(=O)(=O)c2cccs2)C1 (stereo not given)	91	79	89	0.66	80	86
COc1ccc(CN(C(C)=O)c2cccc(C)c2C)cc1	58	37	82	0.23	19*	35
CCOC(=O)c1[nH]c(C)c(C(=O)Nc2ccc(C)c(C)c2)c1C	65	71	84	.	96	66
O=C(/C=C/c1cccc([N+](=O)[O-])c1)c1cccs1	.	1.5*	.	.	.	2.2*
C=CCNC(=O)c1onc(CSc2ccccc2CC)c1C(=O)O	.	96	.	.	.	95
CC(C)c1ccc(/C=C(\c2nc3ccccc3[nH]2)S(=O)(=O)c2ccccc2)cc1	.	1.9*	.	.	.	1.8*
CCOc1ccc(-c2cc(C(=O)N3CCN(C)CC3)c3ccccc3n2)cc1	90	71	96	-0.74	60	76
CC1CCN(S(=O)(=O)c2ccc(S(=O)(=O)NCc3ccccc3)cc2)CC1	76	46	90	1.3	38*	51
COc1ccc(NC(=O)Cn2nnc(-c3ccccc3NC(=O)C3CC3)n2)cc1	94	99	93	-1.8	89	91
Cc1ccc(S(=O)(=O)c2nc(Nc3nccs3)sc2Cl)cc1	75	80	97	-3.1*	89	80
COc1ccc(-c2c[n+]3c4n2CCCCC4=C(c2ccccc2)C3)cc1	47	3.5*	36*	0.43	48	3.8*
O=C(Nc1ccc(Cl)cc1)Nc1nc(-c2sccc2Br)cs1	.	13	.	-0.18	.	3.8*
CC1=NN(C(=O)c2cc(C)nn2C)C(O)(C(F)(F)F)C1 (stereo not given)	.	101	.	.	.	95
COc1ccc(CCC(=O)N2CCN(S(=O)(=O)c3ccc4ccccc4c3)CC2)cc1	96	82	96	-0.83	54	84
CCC(=O)N1CCc2cc(S(=O)(=O)CCC(=O)Nc3nc(C)cs3)ccc21	92	59	88	0.52	1.8*	60
CCOC(=O)C1CCN(Cc2cnc(Oc3ccc(C(C)(C)C)cc3)s2)CC1	.	99	.	-0.19	.	89
COC(=O)C1=C(Cn2cnc3ccccc32)NC(=O)NC1c1cc(C)ccc1C (stereo not given)	93	93	99	-1.3	50	90
Clc1ccc(-c2csc(N3CCN(c4ccccc4)CC3)n2)cc1	75	103	104	0.18	40*	107
SMILES	HUVEC inhibit	PTEN del growth	Lung fibro prol	PTK2B oligo ant	H69AR growth 86K	bCat KO growth
Cc1ccc(N=Nc2c(C)[nH][nH]c2=O)c(C)c1	13*	33	91	-1.4	24*	37
Cc1ccc(NC(=O)CSC(N)=O)cc1Cl	59	62	98	0.21	18*	74
Cc1ccc2cccc(Oc3ncnc4scc(-c5ccc(Cl)cc5)c34)c2n1	.	60	.	.	.	63
CCCn1c(SCC(=O)Nc2ccccc2C(=O)OCC)nc2c1c(=O)n(C)c(=O)n2C	98	.	105	.	98	.
COC(=O)c1ccc2c(=O)n(Cc3ccco3)c(SCC(=O)Nc3ccccc3Cl)nc2c1	24*	21	91	0.65	17*	68
O=C(CSC1=NS(=O)(=O)c2ccccc21)Nc1ccccc1	48	104	53	.	19*	89
CCOc1ccc2nc(NS(=O)(=O)Cc3ccccc3)sc2c1	52	14	62	0.13	21*	11
Cc1cccc(C(=O)N[C@H](C(=O)Nc2nccs2)C(C)C)c1	.	87	.	.	.	87
CC(C)(C)c1cc(C(c2cccnc2)N2CCN(CCO)CC2)cc(C(C)(C)C)c1O (stereo not given)	2.2*	1.7*	2.8*	-1.7	2.2*	1.7*
